Experimental findings from the EternaBench riboswitch data are described below.

The subject of this series is MS2 coat protein. The series is described as follows: apparent Kd, MS2 coat protein; higher = weaker binding; RNA-MaP array; FMN 200 µM where present. Summed up:
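The apparent Kd is reported as the median of filtered per-cluster binding-curve fits. To get these curves, designs transcribed by stalled E. coli RNA polymerase on Illumina sequencing-chip clusters were titrated with SNAP-549-labelled MS2 coat protein from 0.7 or 1.5 nM, doubling to 3 µM. Titrations were run without and then with constant ligand in 100 mM Tris-HCl pH 7.5, 80 mM KCl, 4 mM MgCl2, BSA, DTT, yeast tRNA and Tween-20, and green signal was normalised to red-channel RNA signal and control-cluster median Fmax.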

Where [1] appears, read: designed as: ON switch for flavin mononucleotide, no ligand.
Where [2] appears, read: ligand present: flavin mononucleotide, designed as: ON switch for flavin mononucleotide.
The mark [3] stands for this setting: designed as: OFF switch for flavin mononucleotide, no ligand.
The mark [4] stands for this setting: ligand present: flavin mononucleotide, designed as: OFF switch for flavin mononucleotide.

By apparent Kd is commonly meant a dissociation constant that holds for the conditions of the assay. “GGUACCUUCACAGGAUAUGCUAUCGUUUCGGUAGCAGAAGGGUGAUACAUGAGGAUCACCCAUGUGGUGCCAGGGCGUGAGCCC”: the “apparent Kd” value under setting [1] stood at 842 nM and the “apparent Kd” value under setting [2] came out at 329 nM.

For the sequence “CUAAAUCAUGUAGGAUAUGCGUGGCGAAGCUAUGCAGAAGGACAUGAGGAUCACCCAUGUCAAAAUUUCUGCGUACAGACGGAA”, the “apparent Kd” value is 15.5 nM under setting [3] and 30.7 nM under setting [4].

Take “CUAUAUAAUACCUCAUGUACAUGAGGAUCACCCAUGUUAACUUAGGAUAUAUUUAUAUUAAUAAAGUAGAAGGAAGUACUAUUU”: the “apparent Kd” value under setting [3] came out at 23.3 nM and the “apparent Kd” value under setting [4] turned out to be 19.4 nM.

For the sequence “UCGAUGCUAGGAUAUACGUAUAAAACCACCGUAGAGUCCUCACAUGAGGAUCACCCAUGUAGAAGGAGCAUCUA”, the “apparent Kd” value under setting [3] stood at 17.3 nM and the “apparent Kd” value under setting [4] is 23.4 nM.

In the case of “UUUGUACAUGAGGAUCACCCAUGUCAGGAUAUGUCAUCGCCGUCCGACGGCCGGCGUCACAGAAGGGACAUGCA”, the “apparent Kd” value was determined as 27.8 nM under setting [3] and 78.1 nM under setting [4].

As to “UUGGACGUCGUAGGAUAUGUAGGAUAUUCCUACAUGAGGAUCACCCAUGUUGACAUGGAAGAAGGAUAGAAGGACGAUGUCCAU”, the “apparent Kd” value is, setting by setting: under setting [1], 624 nM; under setting [2], 81.5 nM.

Turning to “GAGUGACAUGAGGAUCACCCAUGUGAGGAUAUCGGACGGACCAAAUUAACAACAAACGCGAGAAGGCACAUCGG”, the “apparent Kd” value by setting is: under setting [3], 76.4 nM; under setting [4], 79.5 nM.

“AGAUAGUUAUAACGCCAUCCCUACAUGAGGAUCACCCAUGUGCAGGAUAUAGGCUUGAAGCAAACCUAGAAGGGCACAGGUUGA”: the “apparent Kd” value under setting [3] turned out to be 15.8 nM and the “apparent Kd” value under setting [4] amounted to 35.9 nM.

For “CCACGUCCCAUUAACAUGAGGAUCACCCAUGUCAAAAGACAUGAGGAUAUGCAUCCUAAUUGGAUGCAGAAGGCAUGGACGUGG”, the “apparent Kd” value under setting [1] came out at 814 nM and the “apparent Kd” value under setting [2] is 87.1 nM.

For “UAUAAAAUUAUAGGAUAUCGAUAUCAAAGAUAUCGAGAAGGGUGAAUAUAAUAUUAUCUGUACAUGAGGAUCACCCAUGUUUAU”, the “apparent Kd” value runs as follows: under setting [1], 276 nM; under setting [2], 87.2 nM.

On to “CCACGUCACAUGAACAUGAGGAUCACCCAUGUAAAUUCUCAUGAGGAUAUGGAUCCUAAUUGGAUCCAGAAGGCGUGGACGUGG”, for which the “apparent Kd” value was 1070 nM under setting [1] and 461 nM under setting [2].

Consider “ACAUGAGAUCUAGGAUAUAUUGUACCUACAUGUGACAUGAGGAUCACCCAUGUGGUAAGUAUGACAUAGAAGGAGAAGAUAUGU”, for which the “apparent Kd” value by setting is: under setting [1], 71 nM; under setting [2], 54.3 nM.

Turning to “UACAUGAGGAUCACCCAUGUUUUGUCGUGUAUGGUAUUUAUCUAGGAUAUCAAUUUAAUUAUUUAUGAGAAGGAGAAUAUUAAU”, the “apparent Kd” value is, setting by setting: under setting [3], 39.6 nM; under setting [4], 33.1 nM.

“GGUCCAUAAUGAGGAUAUGGCACCUUAUUGGUGCCAGAAGGCAUGUCUAUAGACAUGAGGAUCACCCAUGUAAUAAAUUGGACC”: the “apparent Kd” value amounted to 435 nM under setting [1] and 43.3 nM under setting [2].

As for “AUGCUCAUAGGAUAUAGAUUGAUUCACAUGAGGAUCACCCAUGUAAACUCUACUUUUUAACUAGAAGGAUGUUUUU”, the “apparent Kd” value came out at 24.7 nM under setting [3] and 23.5 nM under setting [4].

As to “UUGGACGUCGCAGGAUAUGUAGGAUAUUCCUACAUGAGGAUCACCCAUGUUGACAUGGAAGAAGGACAGAAGGACGAUGUCCAU”, the “apparent Kd” value under setting [1] was determined as 693 nM and the “apparent Kd” value under setting [2] amounted to 9.15 nM.

As to “AUGCUAUACGAAGGAUAUGGUUACAUGAGGAUCACCCAUGUUAUGAUUGGGUACAUGAAAAGGUUCCAGAAGGUCGUAUAGCUA”, the “apparent Kd” value was 1210 nM under setting [3] and 736 nM under setting [4].

Take “UUUUAGACAGGAUAUACAUUUUUUUAUUUAUUUAUAAUAUUACAUGAGGAUCACCCAUGUAGAAGGGUCAUUUU”: the “apparent Kd” value reads like this: under setting [3], 39.3 nM; under setting [4], 31.2 nM.

For “GCAUGGUAUGAGAAGGCAUAAUUUAUCUAACAACAUGAUUACAUGAGGAUCACCCAUGUUUCCAAUGAGGAUAUCAUACCGUGC”, the “apparent Kd” value reads like this: under setting [3], 7.83 nM; under setting [4], 7.12 nM.

As for “UAAUUACAUGAGGAUCACCCAUGUGAGGAUAUGUCCAUAUUCGGCAAAUCGGAUAUGGACAGAAGGCACACCGG”, the “apparent Kd” value worked out at 56.3 nM under setting [3] and 141 nM under setting [4].

Regarding “UAUUUAUAGCAAGGAUAUGAUUAUUAUUAUUUAUCAGAAGGUGCACAUGAGGAUCACCCAUGUUUUAUAAUUUGUAAUUUAAUU”, the “apparent Kd” value under setting [3] stood at 55.6 nM and the “apparent Kd” value under setting [4] was 21.8 nM.

For the sequence “CGGGAGUCAGGAUAUACGAACAUGUCGCCAGAUGUCAAGGUACAUGAGGAUCACCCAUGUAGAAGGGAGGAGGG”, the “apparent Kd” value amounted to 60.5 nM under setting [3] and 32.7 nM under setting [4].

For “CUUUUGUGAGGAUAUCAGUAGUAAAUAAAUAAUAUUACUACUGAGAAGGCACAUGAGGAUCACCCAUGUUCCUC”, the “apparent Kd” value reads like this: under setting [3], 42.6 nM; under setting [4], 253 nM.

For “AAACAUGUCCGAGGAUAUCUGAGAUCAUUUUCAAGAGAAGGCGGACAUGAGGAUCACCCAUGUCUCUCCUCAUCAACGCCAAAU”, the “apparent Kd” value was found to be 26.9 nM under setting [3] and 51.7 nM under setting [4].
